What was measured:
[1] = Effect on PGI-2 release from rat aortic tissue at a final concentration of 10e -4 for an incubation time of 25 minutes; assay type: functional
In short: (§1)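 Female Wistar rats (200–220 g) received heparin 200 IU/kg ip and were killed 10 min later. Aortic pieces of about 25 mm² were washed in ice-cold oxygenated Krebs–Henseleit buffer, then incubated in 1 mL buffer at 37 °C. Compound at 10^-4 M final was added 10 min before tissue transfer. PGI2 release was read as antiaggregatory activity of the incubate on ADP (2×10^-6 M)-induced human PRP aggregation and by 6-keto-PGF1α RIA. n = 4.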

[2] = biological target: T1, Thromboxane-A synthase (Homo sapiens) (UniProt P24557); assay: Effect on thromboxane synthetase activity on ex vivo platelet aggregation induced by TXB2 at 100 mg/kg expressed as percent increase; assay type: functional, organism-based; set-up: dose 100 mg/kg; details: Cavia porcellus
T1 sequence (whole entry): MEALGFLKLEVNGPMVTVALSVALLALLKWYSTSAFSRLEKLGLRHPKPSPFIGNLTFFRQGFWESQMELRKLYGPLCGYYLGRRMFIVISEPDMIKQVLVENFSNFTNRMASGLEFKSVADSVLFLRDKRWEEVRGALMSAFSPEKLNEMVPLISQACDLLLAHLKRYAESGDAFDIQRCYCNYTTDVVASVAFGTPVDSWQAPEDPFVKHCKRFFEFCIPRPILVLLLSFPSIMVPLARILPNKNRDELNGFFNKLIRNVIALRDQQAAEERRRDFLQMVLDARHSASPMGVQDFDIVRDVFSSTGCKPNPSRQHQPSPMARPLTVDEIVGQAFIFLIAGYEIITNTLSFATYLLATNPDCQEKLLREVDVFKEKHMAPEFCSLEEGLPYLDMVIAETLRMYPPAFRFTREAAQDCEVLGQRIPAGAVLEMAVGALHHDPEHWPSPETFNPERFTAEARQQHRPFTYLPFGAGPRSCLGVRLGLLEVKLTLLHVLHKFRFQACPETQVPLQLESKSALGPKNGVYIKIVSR
In short: (§2)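 Fasted male or female guinea pigs (250–300 g, five per group) dosed orally in normal saline or saline with 0.2% (carboxymethyl)cellulose/1.0% Tween 80; controls given vehicle. Under ether, cardiac blood collected into 3.8% citrate. PRP adjusted to […] and aggregation induced by ADP (second wave) or AA, read by absorbance aggregometry. PGE2 and TXB2 measured by RIA.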

[3] = biological target: T1, Thromboxane-A synthase (Homo sapiens); assay: Effect on thromboxane synthetase activity on in vitro platelet aggregation induced by AA at 10e -5 M expressed as percent […] in TXB2; assay type: functional
In short: (§3)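 Human citrated PRP adjusted to 200 000 […], compound at 10^-5 M final in saline/10% ethylene glycol, incubated at 37 °C. Aggregation induced with arachidonic acid 0.6 mM and read by Born absorbance aggregometry. PGE2 and TXB2 in the aggregated samples measured by radioimmunoassay. n = 5.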

[4] = Effect on PGI-2 release from rat aortic tissue at a final concentration of 10e -4 for an incubation time of 10 minutes; assay type: functional; in short: as §1
[5] = biological target: T1, Thromboxane-A synthase (Homo sapiens); assay: Effect on thromboxane synthetase activity on ex vivo platelet aggregation induced by TXB2 at 50 mg/kg expressed as percent increase; assay type: functional, organism-based; set-up: dose 50 mg/kg; details: Cavia porcellus; in short: as §2
Cavia porcellus [6] = assay: Effect on thromboxane synthetase activity on ex vivo platelet aggregation induced by PGE-2 at 100 mg/kg expressed as percent increase; assay type: functional; in short: as §2
Cavia porcellus [7] = assay: Effect on thromboxane synthetase activity on ex vivo platelet aggregation induced by PGE-2 at 50 mg/kg expressed as percent increase; assay type: functional; in short: as §2
[8] = Effect on thromboxane synthetase activity on in vitro platelet aggregation induced by AA at 10e -5 M expressed as percent increase in PGE-2; assay type: functional, Homo sapiens; in short: as §3
[9] = Effect on PGI-2 release from rat aortic tissue at a final concentration of 10e -4 for an incubation time of 35 minutes; assay type: functional; in short: as §1
[10] = Effect on PGI-2 release from rat aortic tissue at a final concentration of 10e -4 for an incubation time of 30 minutes; assay type: functional; in short: as §1

inhibition [2]: 100%
inhibition [3]: 100%
inhibition [5]: 100%
SMILES: CC(=O)Oc1ccccc1C(=O)O [ASPIRIN]
Inhibition [1]: 80%
Inhibition [4]: 80%
Increase (Cavia porcellus [6]): 0%
Increase (Cavia porcellus [7]): 0%
Increase [8]: 0%
Inhibition [9]: 80%
Inhibition [10]: 80%
